Laboratory results published in ChEMBL document CHEMBL1124599, “Synthesis and structure-activity relationships of a novel class of 5-lipoxygenase inhibitors. 2-(Phenylmethyl)-4-hydroxy-3,5-dialkylbenzofurans: the development of L-656,224” (J Med Chem, 1989).

How the values were obtained:
Rattus norvegicus [1] = assay: Inhibition of antigen (IgE) induced bronchoconstriction in hyperreactive inbred rats at a compound dose of 0.5 mg/kg; type: functional
In short: (§1)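 Inbred hyperreactive rats receive compound orally 4 h before antigen, as a suspension in 0.4% methocel/0.5% Tween 80 (10 mL/kg). Methysergide (3 μg/kg iv) is given 5 min before ovalbumin aerosol challenge. Respiration is recorded by pneumotachograph. Percent inhibition is reduction in dyspnea duration versus vehicle controls, with Student's t test. ED50 is derived by linear regression.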

Rattus norvegicus [2] = species: Rattus norvegicus; assay: Inhibition of hyperalgesia response induced by subplantar injection of platelet-activating factor in rat; type: functional
[3] = target: T1, Seed linoleate 13S-lipoxygenase-1 (Glycine max, UniProt P08170); assay: Inhibitory activity towards soybean lipoxygenase
T1 sequence (P08170 whole entry): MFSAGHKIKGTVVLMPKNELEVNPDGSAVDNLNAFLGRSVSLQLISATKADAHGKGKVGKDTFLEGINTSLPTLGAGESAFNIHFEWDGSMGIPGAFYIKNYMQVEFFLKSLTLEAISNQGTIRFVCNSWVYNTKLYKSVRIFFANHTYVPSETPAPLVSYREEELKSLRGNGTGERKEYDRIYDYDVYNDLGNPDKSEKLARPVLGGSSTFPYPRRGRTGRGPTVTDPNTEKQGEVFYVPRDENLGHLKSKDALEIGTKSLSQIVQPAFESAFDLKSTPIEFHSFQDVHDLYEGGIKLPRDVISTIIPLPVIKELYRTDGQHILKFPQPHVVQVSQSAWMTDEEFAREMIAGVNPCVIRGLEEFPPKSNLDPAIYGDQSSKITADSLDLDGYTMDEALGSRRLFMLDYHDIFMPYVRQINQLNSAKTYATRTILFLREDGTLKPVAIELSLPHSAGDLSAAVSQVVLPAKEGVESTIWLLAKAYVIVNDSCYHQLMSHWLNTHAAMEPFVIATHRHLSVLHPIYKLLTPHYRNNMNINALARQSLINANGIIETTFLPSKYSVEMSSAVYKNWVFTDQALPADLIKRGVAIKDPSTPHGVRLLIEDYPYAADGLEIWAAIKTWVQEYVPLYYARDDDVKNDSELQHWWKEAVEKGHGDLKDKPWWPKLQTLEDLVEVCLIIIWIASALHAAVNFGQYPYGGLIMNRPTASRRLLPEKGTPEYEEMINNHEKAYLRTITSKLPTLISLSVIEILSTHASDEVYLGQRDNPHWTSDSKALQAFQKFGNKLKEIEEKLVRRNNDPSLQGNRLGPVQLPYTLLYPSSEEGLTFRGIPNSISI

Saimiri sciureus = assay: Inhibition of increase in pulmonary resistance and decrease in dynamic compliance of ascaris antigen-induced bronchoconstriction in squirrel monkeys at 0.25 mg/kg compound concentration
Rattus norvegicus [4] = assay: Inhibition of antigen (IgE) induced bronchoconstriction in hyperreactive inbred rats at a compound dose of 0.15 mg/kg; type: functional; in short: as §1
Rattus norvegicus [5] = assay: Inhibition of antigen (IgE) induced bronchoconstriction in hyperreactive inbred rats at a dose of 1.5 mg/kg; type: functional; in short: as §1
Rattus norvegicus [6] = assay: Effect of antigen-induced dyspnea in hyperreactive inbred rats at 0.5 mg/kg of compound concentration; type: functional; in short: as §1
[7] = target: T2, Polyunsaturated fatty acid 5-lipoxygenase (Rattus norvegicus, UniProt P12527); assay: Concentration required for 50 % inhibition of arachidonic acid oxidation by rat 5-lipoxygenase
T2 sequence (P12527 whole entry): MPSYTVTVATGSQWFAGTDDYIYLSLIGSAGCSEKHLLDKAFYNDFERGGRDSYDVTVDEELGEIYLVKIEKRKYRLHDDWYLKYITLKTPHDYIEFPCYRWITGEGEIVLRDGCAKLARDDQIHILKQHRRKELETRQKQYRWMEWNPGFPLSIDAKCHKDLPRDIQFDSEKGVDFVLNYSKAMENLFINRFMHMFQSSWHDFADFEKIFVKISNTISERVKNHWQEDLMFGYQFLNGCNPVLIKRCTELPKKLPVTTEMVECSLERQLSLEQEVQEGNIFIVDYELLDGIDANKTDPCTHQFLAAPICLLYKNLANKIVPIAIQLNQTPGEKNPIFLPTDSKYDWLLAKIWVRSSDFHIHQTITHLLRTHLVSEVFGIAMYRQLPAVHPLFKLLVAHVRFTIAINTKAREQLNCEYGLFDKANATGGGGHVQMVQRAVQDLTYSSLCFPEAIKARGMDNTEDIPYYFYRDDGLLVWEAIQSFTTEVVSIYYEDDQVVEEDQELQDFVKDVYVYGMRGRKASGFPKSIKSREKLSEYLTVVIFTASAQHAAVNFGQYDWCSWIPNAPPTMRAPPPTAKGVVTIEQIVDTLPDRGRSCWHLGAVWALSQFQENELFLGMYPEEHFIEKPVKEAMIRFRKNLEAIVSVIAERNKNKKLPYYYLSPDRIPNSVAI
In short: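 Rat PMN leukocyte 10000g supernatant is used as the enzyme. Incubation is run in 25 mM Na+/K+ phosphate pH 7.3 with 1 mM ATP, 0.5 mM CaCl2 and 0.5 mM mercaptoethanol. Inhibitor from DMSO (500-fold stock) is preincubated 2 min at 37°C. [14C]arachidonic acid is added to 10 μM final for 10 min at 37°C. Conversion to 5-HETE and 5,12-diHETEs is read by TLC radioscan. IC50 is derived by linear regression.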

Rattus norvegicus [8] = assay: Inhibition of antigen (IgE) induced bronchoconstriction in hyperreactive inbred rats at a compound dose of 5.0 mg/kg; type: functional; in short: as §1
[9] = target: T3, Polyunsaturated fatty acid 5-lipoxygenase (Homo sapiens, UniProt P09917); assay: Concentration required for 50 % inhibition of leukotriene B4 production in human PMN compared with controls in the absence of compound; type: functional
T3 sequence (P09917 whole entry): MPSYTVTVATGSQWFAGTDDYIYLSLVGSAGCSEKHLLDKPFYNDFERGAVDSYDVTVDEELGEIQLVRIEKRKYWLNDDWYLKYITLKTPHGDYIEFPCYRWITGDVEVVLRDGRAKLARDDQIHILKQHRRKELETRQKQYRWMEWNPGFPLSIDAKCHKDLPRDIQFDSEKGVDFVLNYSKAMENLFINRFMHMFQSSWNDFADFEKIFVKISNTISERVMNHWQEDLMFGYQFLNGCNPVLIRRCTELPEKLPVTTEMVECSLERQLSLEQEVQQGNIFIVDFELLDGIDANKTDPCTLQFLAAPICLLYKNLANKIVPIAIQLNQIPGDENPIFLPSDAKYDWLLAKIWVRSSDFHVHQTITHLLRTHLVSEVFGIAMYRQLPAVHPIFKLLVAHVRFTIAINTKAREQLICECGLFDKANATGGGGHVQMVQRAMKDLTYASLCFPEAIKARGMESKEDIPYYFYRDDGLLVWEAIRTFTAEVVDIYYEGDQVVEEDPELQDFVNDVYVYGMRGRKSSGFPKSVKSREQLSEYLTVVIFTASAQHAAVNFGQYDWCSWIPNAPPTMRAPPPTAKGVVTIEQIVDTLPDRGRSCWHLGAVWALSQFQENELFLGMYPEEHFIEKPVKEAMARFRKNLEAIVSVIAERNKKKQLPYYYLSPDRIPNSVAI
In short: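 Human PMN are isolated from citrated venous blood by dextran sedimentation, Ficoll-Hypaque and NH4Cl lysis. Cells (5×10^5/mL in HHBSS) are warmed 10 min at 37°C and given compound in DMSO for 2 min. They are stimulated with A23187 (10 μM) for 5 min and stopped with methanol. LTB4 is measured by radioimmunoassay.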

Rattus norvegicus [10] = assay: Effect of antigen-induced dyspnea in hyperreactive inbred rats at 1.5 mg/kg of compound concentration; type: functional; in short: as §1
Rattus norvegicus [11] = assay: Inhibition of antigen (IgE) induced bronchoconstriction in hyperreactive inbred rats at a compound dose of 1.5 mg/kg; type: functional; in short: as §1

SMILES	IC50 [7]	IC50 [9]	other results
CCCc1cc(Cl)c2oc(Cc3ccc(OC)cc3)c(C)c2c1O	36 nM	–	inhibition in vivo at 0.5 mg/kg (Rattus norvegicus [1]): 48%; AD100 (Rattus norvegicus [2]): 1.5 mg/kg; IC50 [3]: 30000 nM; inhibition in vivo at 0.25 mg/kg (Saimiri sciureus): > 85%; inhibition in vivo at 0.15 mg/kg (Rattus norvegicus [4]): 36%; inhibition in vivo at 1.5 mg/kg (Rattus norvegicus [5]): 56%; ED50 (Rattus norvegicus [6]): 0.7 mg/kg
CCCc1ccc2oc(Cc3ccc(OC)cc3)c(C)c2c1O	130 nM	31 nM	inhibition in vivo at 0.5 mg/kg (Rattus norvegicus [1]): 55%; inhibition in vivo at 5 mg/kg (Rattus norvegicus [8]): 66%; inhibition in vivo at 1.5 mg/kg (Rattus norvegicus [5]): 64%; ED50 (Rattus norvegicus [10]): < 0.5 mg/kg
COc1ccc(Cc2oc3c(Cl)cc(C)c(O)c3c2C)cc1	–	46 nM	–
COc1ccc(Cc2oc3c(Cl)cc(CCCO)c(O)c3c2C)cc1	161 nM	76 nM	inhibition in vivo at 0.5 mg/kg (Rattus norvegicus [1]): 58%; inhibition in vivo at 0.15 mg/kg (Rattus norvegicus [4]): 39%
CCCc1cc(C)c2oc(Cc3ccc(OC)cc3)c(C)c2c1O	140 nM	12 nM	inhibition in vivo at 5 mg/kg (Rattus norvegicus [8]): 55%; inhibition in vivo at 1.5 mg/kg (Rattus norvegicus [11]): 49%
CCOCc1cc(Cl)c2oc(Cc3ccc(OC)cc3)c(C)c2c1O	–	291 nM	–
CCCc1cc(Cl)c2oc(Cc3ccc(OCC(=O)O)cc3)c(C)c2c1O	–	105 nM	inhibition in vivo at 1.5 mg/kg (Rattus norvegicus [5]): 28%
COc1ccc(Cc2oc3cccc(O)c3c2C)cc1	2070 nM	574 nM	–
CCCc1cc(Cl)c2oc(Cc3ccc(Cl)cc3)c(C)c2c1O	–	26 nM	–
CCCc1cc(Cl)c2oc(Cc3ccccc3)c(C)c2c1O	–	30 nM	–
CCCc1cc(Cl)c2oc(Cc3ccc(OC)cc3OC)c(C)c2c1O	–	13 nM	–
CCCc1cc(Cl)c2oc(Cc3ccc(OC)cc3)c(CCC)c2c1O	–	20 nM	–
COc1ccc(Cc2oc3c(Cl)cc(CCC(=O)O)c(O)c3c2C)cc1	–	2130 nM	inhibition in vivo at 1.5 mg/kg (Rattus norvegicus [5]): 11%
C=CCc1cc(Cl)c2oc(Cc3ccc(OC)cc3)c(C)c2c1O	–	20 nM	–
COc1ccc(Cc2oc3c(Cl)cc(C(C)(C)C)c(O)c3c2C)cc1	–	99 nM	inhibition in vivo at 1.5 mg/kg (Rattus norvegicus [5]): 32%
CCCc1cc(F)c2oc(Cc3ccc(OC)cc3)c(C)c2c1O	129 nM	7 nM	–
COc1ccc(Cc2oc3c(Cl)ccc(O)c3c2C)cc1	2000 nM	376 nM	–
COc1ccc(Cc2oc3c(Cl)cc(Cl)c(O)c3c2C)cc1	–	860 nM	–
